Reference: ChEMBL document CHEMBL1153797, “Prenylxanthones and a bicyclo[3.3.1]nona-2,6-diene derivative from the fungus Emericella rugulosa” (J Nat Prod, 2009)
Converted amounts (≈) assume the structure as drawn. The source made the active and inactive calls. The rule behind the calls is not given here.

Tests used:
[1] = tested on: Plasmodium falciparum; assay: Antimalarial activity against multidrug-resistant Plasmodium falciparum K1 assessed as inhibition of [3H]hypoxanthine uptake by microculture radioisotope technique; type: functional, organism-based
Summary of the method: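 In vitro culture of multidrug-resistant P. falciparum K1 parasites (Trager–Jensen method). Growth measured by [3H]-hypoxanthine uptake in a microculture radioisotope format. IC50 taken as the concentration giving 50% reduction in parasite growth. Artemisinin served as the reference standard.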

[2] = tested on: Mycobacterium tuberculosis; assay: Antimycobacterial activity against Mycobacterium tuberculosis H37Ra by microplate Alamar blue assay; type: functional
Summary of the method: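 M. tuberculosis H37Ra tested by microplate Alamar Blue assay. Activity reported as MIC. Isoniazid and kanamycin sulfate were run as reference drugs.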

[3] = Cytotoxicity against human BC1 cells by SRB assay; type: functional, cell-based
Summary of the method: (§1)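 Human cell lines were epidermoid carcinoma KB, breast cancer BC1 and small-cell lung cancer NCI-H187. Cytotoxicity was read by the Skehan colorimetric method, and IC50 was reported in µg/mL. Ellipticine served as the reference substance.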

[4] = tested on: KB; assay: Cytotoxicity against human KB cells by SRB assay; type: functional, cell-based; summary of the method: as §1
[5] = tested on: NCI-H187; assay: Cytotoxicity against human NCI-H187 cells by SRB assay; type: functional, cell-based; summary of the method: as §1
[6] = Plasmodium falciparum, K1, read-out: IC50
[7] = Homo sapiens, BC1, read-out: IC50
[8] = Homo sapiens, NCI-H187, read-out: IC50

Structure (SMILES) | IC50 [1] | MIC [2] | IC50 ([3]; bc1) | IC50 ([4]; kb) | IC50 ([5]; nci-h187) | IC50 [1, 6] | IC50 [3, 7] | IC50 [5, 8] | IC50 ([4]; Homo sapiens, KB, read-out: IC50)
C=C(C)[C@H]1COc2c(C)cc3oc4c([C@@H](OC)[C@@H]5OC5(C)C)ccc(O)c4c(=O)c3c2[C@@H]1OC(C)=O | Not Active | inactive | Not Active | Not Active | Not Active |  |  |  | 
C=C(C)[C@H]1COc2c(C)cc3oc4c([C@H](OC)[C@@H]5OC5(C)C)ccc(O)c4c(=O)c3c2[C@@H]1O | Not Active | inactive | Not Active | Not Active | Not Active |  |  |  | 
C[C@@H]1CC[C@H]2[C@@H](C)C(=O)O[C@@H]3O[C@@]4(C)CC[C@@H]1[C@]32OO4 [ARTEMISININ] |  |  |  |  |  | 0.001 µg/mL (≈ 0.00354 µM) |  |  | 
Cc1c2ccncc2c(C)c2c1[nH]c1ccccc12 [ELLIPTECINE] |  |  |  |  |  |  | 0.32 µg/mL (≈ 1.3 µM) | 0.26 µg/mL (≈ 1.06 µM) | 
NNC(=O)c1ccncc1 [ISONIAZID] |  | 0.04 µg/mL (≈ 0.292 µM) |  |  |  |  |  |  | 
NC[C@H]1O[C@H](O[C@H]2[C@H](O)[C@@H](O[C@H]3O[C@H](CO)[C@@H](O)[C@H](N)[C@H]3O)[C@H](N)C[C@@H]2N)[C@H](O)[C@@H](O)[C@@H]1O.O=S(=O)(O)O [KANAMYCIN SULFATE] |  | 2 µg/mL |  |  |  |  |  |  | 
C=C(C(=O)CC)[C@H]1[C@@]2(C)C=C(C)C[C@]1(C)C=C(C)[C@@H]2/C(C)=C\[C@@H]1C=CC(=O)C1 [RUGULOSONE] |  | 12.5 µg/mL (≈ 33 µM) |  |  |  | 1.9 µg/mL (≈ 5.02 µM) | 1.3 µg/mL (≈ 3.43 µM) | 1.3 µg/mL (≈ 3.43 µM) | 2.6 µg/mL (≈ 6.87 µM)
C=C(C)[C@H]1COc2c(C)cc3oc4c(CC(C)(C)C=O)ccc(O)c4c(=O)c3c2[C@@H]1O [RUGULOXANTHONE A] | Not Active | inactive | Not Active | Not Active | Not Active |  |  |  | 
C=C(C)[C@H]1COc2c(C)cc3oc4c(CC(=O)C(C)C)ccc(O)c4c(=O)c3c2[C@@H]1O [RUGULOXANTHONE B] | Not Active | inactive | Not Active | Not Active | Not Active |  |  |  | 
C=C(C)[C@H](O)Cc1ccc(O)c2c(=O)c3c4c(c(C)cc3oc12)OC[C@H](C(=C)C)[C@H]4O [RUGULOXANTHONE C] | Not Active | inactive | Not Active | Not Active | Not Active |  |  |  | 
C=C(C)[C@H]1COc2c(C)cc3oc4c(CC=C(C)C)ccc(O)c4c(=O)c3c2[C@@H]1O [SHAMIXANTHONE] | Not Active | inactive | Not Active | Not Active | Not Active |  |  |  | 
C=C(C)[C@H]1COc2c(C)cc3oc4c(C[C@H](O)C(C)(C)OCC)ccc(O)c4c(=O)c3c2[C@@H]1O [TAJIXANTHONE ETHANOATE] | Not Active | inactive | Not Active | Not Active | Not Active |  |  |  | 
C=C(C)[C@H]1COc2c(C)cc3oc4c(C[C@H](O)C(C)(C)O)ccc(O)c4c(=O)c3c2[C@@H]1O.O [TAJIXANTHONE HYDRATE] | Not Active | inactive | Not Active | Not Active | Not Active |  |  |  | 
C=C(C)[C@H]1COc2c(C)cc3oc4c(C[C@H](O)C(C)(C)OC)ccc(O)c4c(=O)c3c2[C@@H]1O [TAJIXANTHONE METHANOATE] | Not Active | inactive | Not Active | Not Active | Not Active |  |  |  | 
C=C(C)[C@@H]1COc2c(C)cc3oc4c(C[C@@H]5OC5(C)C)ccc(O)c4c(=O)c3c2[C@H]1O [TAJIXANTHONE] | Not Active | inactive | Not Active | Not Active | Not Active |  |  |  | 
